Like-named read-outs stand apart in the source and are kept apart here. Values belong to the compound of their own block, whether it stands above or below them.
Tests used:
[1] = tested on: HeLa (human cervix carcinoma) cells; experiment: Cytostatic activity: inhibition of tumor cell proliferation; format: cell-based; conditions: read-out: IC50 (50% inhibitory concentration)
Summary of the method: (§1)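 Exponentially growing tumour cells were seeded in 96-well plates with a range of test-compound concentrations: CEM lymphocytes at 75,000 cells/well for 3 days, HeLa cervix carcinoma cells at 20,000 cells/well for 4 days. Viable cells were counted with a Coulter counter. The 50% value is the concentration inhibiting tumour cell proliferation by 50%.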

[2] = tested on: MDCK, HEL, CrFK, HeLa and CEM cells; experiment: Cytostatic activity over the cell culture panel of Table 4; format: cell-based; conditions: read-out: IC50, range over the cell cultures
[3] = tested on: HEL (human lung fibroblast) cells; experiment: Cytostatic activity: inhibition of cell proliferation; format: cell-based; conditions: read-out: IC50 (50% inhibitory concentration)
[4] = tested on: CEM (human lymphocyte) cells; experiment: Cytostatic activity: inhibition of tumor cell proliferation; format: cell-based; conditions: read-out: IC50 (50% inhibitory concentration)
Summary of the method: as §1

[5] = tested on: HCMV Davis strain; experiment: Antiviral assay: inhibition of virus-induced cytopathicity in HEL cell cultures; format: cell-based, human cytomegalovirus; conditions: Human betaherpesvirus 5, HEL, read-out: EC50 against HCMV Davis strain
[6] = tested on: HCMV AD-169 strain; experiment: as above; format: cell-based, human cytomegalovirus; conditions: Human betaherpesvirus 5, AD169, HEL, read-out: EC50 against HCMV AD-169 strain

IC50 [1]: 7.1 µM
IC50 ([4]; Homo sapiens, CCRF-CEM): 10 µM
Compound: S=C(NN=Cc1ccc(Cl)s1)Nc1ccccc1 [Compound 2, 5-Chlorothiophene-2-carboxaldehyde-N(4)phenyl thiosemicarbazone]
IC50 [2]: 7.1 to 57.8 µM
IC50 [3]: 10.4 µM

Compound: N.N.[Cl][Pt][Cl] [cisplatinum, reference compound]
IC50 ([4]; CEM cells): 2.2 µM

EC50 [5]: 3.4 µM
EC50 [6]: 5 µM
Compound: Nc1nc(O)c2ncn(COC(CO)CO)c2n1 [ganciclovir]

Reference: paper PMC7126824 (European Journal of Medicinal Chemistry, 2011)
